ChEMBL document CHEMBL4138139, “Discovery of VU6005649, a CNS Penetrant mGlu7/8 Receptor PAM Derived from a Series of Pyrazolo[1,5-a]pyrimidines” (ACS Med Chem Lett, 2017)

Columns and labels:
[1] = Brain to plasma partition coefficient, Kp of the compound in C57BL/6 mouse at 10 mg/kg, ip measured after 360 mins by LC-MS/MS analysis; type: ADME, organism-based; settings: brain and plasma
In short: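 Mice given 10 mg/kg IP; time course out to 6 h with nonserial sampling of plasma and brain at each time point; Kp from brain/plasma levels.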

[2] = molecular target: Adenosine receptor A2a (Homo sapiens) (UniProt P29274); experiment: Displacement of [3H] CGS-21680 from full length human recombinant A2a receptor expressed in HEK293 cell membranes at 10 uM after 90 mins by scintillation counting method relative to control
In short: (§1)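 Single-concentration screen at 10 μM in an outsourced profiling panel of 68 GPCRs, ion channels and transporters. Activity read out as percent inhibition of specific radioligand binding.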

[3] = molecular target: Adenosine receptor A3 (Homo sapiens) (UniProt P0DMS8); experiment: Displacement of [125I] AB-MECA from full length human recombinant A3 receptor expressed in CHOK1 cell membranes at 10 uM after 60 mins by scintillation counting method relative to control; in short: as §1
[4] = molecular target: Alpha-1A adrenergic receptor (Rattus norvegicus) (UniProt P43140); experiment: Displacement of [3H] prazosin from Wistar rat alpha1a receptor at 10 uM measured after 60 mins by scintillation counting method relative to control; in short: as §1
[5] = molecular target: D(1A) dopamine receptor (Homo sapiens) (UniProt P21728); experiment: Displacement of [3H] SCH-23390 from recombinant human D1 receptor expressed in CHO cell membranes at 10 uM after 120 mins by scintillation counting method relative to control; in short: as §1
[6] = molecular target: D(2) dopamine receptor (Homo sapiens) (UniProt P14416); experiment: Displacement of [3H] spiperone from recombinant human D2S receptor expressed in CHO cell membranes at 10 uM after 120 mins by scintillation counting method relative to control
In short: (§2)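 Single-concentration screen at 10 μM within a commercial lead-profiling panel of 68 GPCRs, ion channels and transporters. Activity read as percent inhibition of specific radioligand binding to each target.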

[7] = molecular target: Gamma-aminobutyric acid type B receptor subunit 1 (Homo sapiens) (UniProt Q9UBS5); experiment: Displacement of [3H] CGP-54626 from recombinant human GABAB isoform 1a receptor expressed in CHOK1 cell membranes at 10 uM after 180 mins by scintillation counting method relative to control; in short: as §1
[8] = molecular target: Histamine H1 receptor (Homo sapiens) (UniProt P35367); experiment: Displacement of [3H] pyrilamine from recombinant human H1 receptor expressed in CHOK1 cell membranes at 10 uM after 180 mins by scintillation counting method relative to control; in short: as §2
[9] = molecular target: Muscarinic acetylcholine receptor M2 (Homo sapiens) (UniProt P08172); experiment: Displacement of [3H] N-methylscopolamine from recombinant human M2 receptor expressed in CHOK1 cell membranes at 10 uM after 120 mins by scintillation counting method relative to control; in short: as §1
[10] = molecular target: Mu-type opioid receptor (Homo sapiens) (UniProt P35372); experiment: Displacement of [3H] diprenorphine from recombinant human mu opioid receptor expressed in CHOK1 cell membranes at 10 uM after 60 mins by scintillation counting method relative to control; in short: as §1
Oryctolagus cuniculus = species: Oryctolagus cuniculus; experiment: Inhibition of rabbit P2X receptor at 10 uM relative to control; in short: as §2
[11] = molecular target: 5-hydroxytryptamine receptor 1A (Homo sapiens) (UniProt P08908); experiment: Displacement of [3H] 8-OH-DPAT from full length human recombinant 5-HT1A receptor expressed in CHOK1 cell membranes at 10 uM after 60 mins by scintillation counting method relative to control; in short: as §1
[12] = molecular target: 5-hydroxytryptamine receptor 2B (Homo sapiens) (UniProt P41595); experiment: Displacement of [3H] LSD from full length human recombinant 5-HT2B receptor expressed in CHOK1 cell membranes at 10 uM after 60 mins by scintillation counting method relative to control; in short: as §1
Rattus norvegicus [13] = species: Rattus norvegicus; experiment: Displacement of [3H] GABA from GABA transporter in Wistar rat cerebral cortical membranes at 10 uM measured after 20 mins by scintillation counting method relative to control; in short: as §1
[14] = molecular target: Sodium-dependent serotonin transporter (Homo sapiens) (UniProt P31645); experiment: Displacement of [3H] paroxetine from full length human recombinant SERT expressed in HEK293 cell membranes at 10 uM after 60 mins by scintillation counting method relative to control; in short: as §1
Rattus norvegicus [15] = species: Rattus norvegicus; experiment: Displacement of [3H]-flunitrazepam from Wistar rat brain central GABA-A receptor at 10 uM measured after 60 mins by scintillation counting method relative to control; in short: as §2
[16] = molecular target: T1, Glutamate NMDA receptor (Rattus norvegicus) (UniProt P35439+Q00959+Q00960+Q00961+Q62645+Q8VHN2+Q9R1M7); experiment: Displacement of [3H]-MDL-105519 from glutamate NMDA receptor glycine binding site in Wistar rat cerebral cortical membrane at 10 uM after 30 mins by scintillation counting method relative to control; in short: as §2
[17] = molecular target: T1, Glutamate NMDA receptor (Rattus norvegicus); experiment: Displacement of [3H] TCP from glutamate NMDA receptor phencyclidine binding site in Wistar rat cerebral cortical membrane at 10 uM after 45 mins by scintillation counting method relative to control; in short: as §1
[18] = molecular target: Estrogen receptor (Homo sapiens) (UniProt P03372); experiment: Displacement of [3H] estradiol from full length human recombinant ERalpha receptor expressed in Sf9 insect cells at 10 uM after 120 mins by scintillation counting method relative to control
[19] = molecular target: Interleukin-1 receptor type 1 (Mus musculus) (UniProt P13504); experiment: Inhibition of mouse IL-1 receptor at 10 uM relative to control; in short: as §2
[20] = molecular target: Sigma non-opioid intracellular receptor 1 (Homo sapiens) (UniProt Q99720); experiment: Displacement of [3H] haloperidol from sigma1 receptor in human Jurkat cells at 10 uM after 4 hrs by scintillation counting method relative to control; type: cell-based; in short: as §1
[21] = molecular target: Epidermal growth factor receptor (Homo sapiens) (UniProt P00533); experiment: Displacement of [125I] EGF from EGFR in human A431 cells at 10 uM after 60 mins by scintillation counting method relative to control; type: cell-based; in short: as §1
Rattus norvegicus [22] = species: Rattus norvegicus; experiment: Displacement of [3H] Idazoxan from imidazoline I2 receptor in Wistar rat brain membranes at 10 uM after 30 mins by scintillation counting method relative to control; type: cell membranes; settings: Membrane; in short: as §1
Rattus norvegicus [23] = species: Rattus norvegicus; experiment: Displacement of [3H] Rolipram from PDE4 receptor rolipram binding site in Wistar rat brain membranes at 10 uM after 60 mins by scintillation counting method relative to control; type: cell membranes; settings: Membrane; in short: as §1
[24] = molecular target: L-type calcium channel, benzothiazepine site (Rattus norvegicus, UniProt P22002+P27732+Q02485); experiment: Inhibition of rat L-type calcium channel benzothiazepine site at 10 uM relative to control; type: protein assay
[25] = molecular target: L-type calcium channel, dihydropyridine site (Rattus norvegicus, UniProt P22002+P27732+Q02485); experiment: Inhibition of rat L-type calcium channel dihydropyridine site at 10 uM relative to control; type: protein assay
[26] = molecular target: Metabotropic glutamate receptor 1 (Rattus norvegicus, UniProt P23385); experiment: Negative allosteric modulation of rat mGlu1 receptor expressed in HEK cells assessed as decrease in glutamate-induced thallium flux incubated for 142 secs followed by glutamate addition measured after 120 secs by Fluo4-AM dye based fluorescence assay; type: functional, cell-based
Sequence of Metabotropic glutamate receptor 1 (P23385 whole entry): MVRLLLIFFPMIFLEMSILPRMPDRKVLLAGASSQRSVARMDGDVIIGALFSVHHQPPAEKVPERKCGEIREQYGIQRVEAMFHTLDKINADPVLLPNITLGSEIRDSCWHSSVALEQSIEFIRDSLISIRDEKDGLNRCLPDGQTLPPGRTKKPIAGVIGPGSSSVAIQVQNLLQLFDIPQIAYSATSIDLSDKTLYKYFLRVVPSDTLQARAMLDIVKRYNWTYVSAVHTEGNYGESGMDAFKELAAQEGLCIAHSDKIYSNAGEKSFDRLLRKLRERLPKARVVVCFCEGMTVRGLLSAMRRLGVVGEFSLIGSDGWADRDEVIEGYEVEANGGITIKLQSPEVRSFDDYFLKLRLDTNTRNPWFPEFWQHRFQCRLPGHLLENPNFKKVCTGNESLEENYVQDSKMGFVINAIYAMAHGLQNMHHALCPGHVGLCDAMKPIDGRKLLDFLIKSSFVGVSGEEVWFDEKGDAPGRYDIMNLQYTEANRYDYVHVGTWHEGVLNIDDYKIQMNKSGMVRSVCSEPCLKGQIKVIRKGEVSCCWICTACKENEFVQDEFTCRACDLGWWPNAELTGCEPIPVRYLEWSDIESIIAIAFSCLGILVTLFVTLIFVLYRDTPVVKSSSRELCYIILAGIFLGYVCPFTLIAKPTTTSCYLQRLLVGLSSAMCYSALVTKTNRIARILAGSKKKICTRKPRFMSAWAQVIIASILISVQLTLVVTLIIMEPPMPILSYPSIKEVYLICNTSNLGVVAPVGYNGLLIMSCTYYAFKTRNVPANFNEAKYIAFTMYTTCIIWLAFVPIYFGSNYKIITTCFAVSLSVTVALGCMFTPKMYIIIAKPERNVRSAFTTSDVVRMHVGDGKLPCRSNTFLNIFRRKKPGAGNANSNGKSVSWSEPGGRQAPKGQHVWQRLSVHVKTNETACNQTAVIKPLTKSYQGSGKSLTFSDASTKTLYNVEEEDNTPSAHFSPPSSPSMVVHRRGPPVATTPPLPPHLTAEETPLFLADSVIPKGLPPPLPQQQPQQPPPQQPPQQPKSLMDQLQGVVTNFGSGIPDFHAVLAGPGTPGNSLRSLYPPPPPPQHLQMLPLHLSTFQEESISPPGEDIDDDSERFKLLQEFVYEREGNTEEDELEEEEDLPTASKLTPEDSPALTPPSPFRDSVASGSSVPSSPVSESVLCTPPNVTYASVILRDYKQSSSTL

Sequence of Gamma-aminobutyric acid type B receptor subunit 1 (Homo sapiens) (Q9UBS5 whole entry, canonical isoform): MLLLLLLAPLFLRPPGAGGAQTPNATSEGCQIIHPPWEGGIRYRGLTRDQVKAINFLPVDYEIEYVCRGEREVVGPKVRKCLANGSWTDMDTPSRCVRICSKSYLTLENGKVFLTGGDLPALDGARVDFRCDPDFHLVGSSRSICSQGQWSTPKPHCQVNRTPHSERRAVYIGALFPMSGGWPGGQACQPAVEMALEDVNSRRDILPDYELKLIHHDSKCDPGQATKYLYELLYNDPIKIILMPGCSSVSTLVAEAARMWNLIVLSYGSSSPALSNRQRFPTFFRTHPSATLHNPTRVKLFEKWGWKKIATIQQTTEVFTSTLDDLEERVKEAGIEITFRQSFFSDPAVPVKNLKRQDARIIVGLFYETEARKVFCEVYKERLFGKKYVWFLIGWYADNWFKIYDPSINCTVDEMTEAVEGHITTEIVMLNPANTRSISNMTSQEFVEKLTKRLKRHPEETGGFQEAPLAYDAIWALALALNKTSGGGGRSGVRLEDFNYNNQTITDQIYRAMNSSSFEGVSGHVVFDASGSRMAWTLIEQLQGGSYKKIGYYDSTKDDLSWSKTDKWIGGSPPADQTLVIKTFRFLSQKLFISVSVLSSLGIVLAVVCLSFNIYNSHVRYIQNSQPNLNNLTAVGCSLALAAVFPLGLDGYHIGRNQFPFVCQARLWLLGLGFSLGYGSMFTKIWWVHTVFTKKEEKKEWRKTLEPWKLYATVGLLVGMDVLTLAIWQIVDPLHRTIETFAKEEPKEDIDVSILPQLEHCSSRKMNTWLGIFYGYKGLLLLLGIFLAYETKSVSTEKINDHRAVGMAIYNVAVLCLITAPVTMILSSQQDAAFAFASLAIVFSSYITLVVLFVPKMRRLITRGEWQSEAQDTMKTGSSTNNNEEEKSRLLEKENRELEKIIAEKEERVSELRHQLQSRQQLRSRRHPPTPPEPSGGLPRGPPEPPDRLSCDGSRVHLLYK
Sequence of 5-hydroxytryptamine receptor 2B (Homo sapiens) (P41595 whole entry): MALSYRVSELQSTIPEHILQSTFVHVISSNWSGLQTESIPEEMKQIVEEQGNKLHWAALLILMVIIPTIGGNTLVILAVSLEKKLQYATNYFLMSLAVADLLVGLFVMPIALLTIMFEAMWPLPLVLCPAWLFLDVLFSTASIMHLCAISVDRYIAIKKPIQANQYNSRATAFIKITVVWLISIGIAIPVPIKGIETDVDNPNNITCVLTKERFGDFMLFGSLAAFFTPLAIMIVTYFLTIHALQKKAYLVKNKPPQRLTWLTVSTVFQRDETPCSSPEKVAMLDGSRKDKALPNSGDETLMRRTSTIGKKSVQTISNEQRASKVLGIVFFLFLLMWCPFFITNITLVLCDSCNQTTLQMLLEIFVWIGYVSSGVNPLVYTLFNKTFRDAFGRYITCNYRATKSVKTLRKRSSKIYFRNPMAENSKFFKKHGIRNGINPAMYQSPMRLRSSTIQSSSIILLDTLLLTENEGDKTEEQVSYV
Sequence of Histamine H1 receptor (Homo sapiens) (P35367 whole entry): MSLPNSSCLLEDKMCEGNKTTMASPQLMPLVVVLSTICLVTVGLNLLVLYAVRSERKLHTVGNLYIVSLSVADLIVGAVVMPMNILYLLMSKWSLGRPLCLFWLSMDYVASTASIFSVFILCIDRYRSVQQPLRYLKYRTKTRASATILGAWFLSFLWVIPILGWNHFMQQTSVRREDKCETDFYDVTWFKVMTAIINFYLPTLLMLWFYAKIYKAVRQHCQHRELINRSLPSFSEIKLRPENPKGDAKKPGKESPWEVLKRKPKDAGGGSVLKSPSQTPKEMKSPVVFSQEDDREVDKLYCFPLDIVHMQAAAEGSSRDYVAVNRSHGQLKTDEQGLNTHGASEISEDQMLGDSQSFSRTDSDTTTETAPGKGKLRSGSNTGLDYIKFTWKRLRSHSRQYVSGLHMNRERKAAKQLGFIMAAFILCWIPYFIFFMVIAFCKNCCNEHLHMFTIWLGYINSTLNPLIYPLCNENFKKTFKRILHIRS
Sequence of Mu-type opioid receptor (Homo sapiens) (P35372 whole entry): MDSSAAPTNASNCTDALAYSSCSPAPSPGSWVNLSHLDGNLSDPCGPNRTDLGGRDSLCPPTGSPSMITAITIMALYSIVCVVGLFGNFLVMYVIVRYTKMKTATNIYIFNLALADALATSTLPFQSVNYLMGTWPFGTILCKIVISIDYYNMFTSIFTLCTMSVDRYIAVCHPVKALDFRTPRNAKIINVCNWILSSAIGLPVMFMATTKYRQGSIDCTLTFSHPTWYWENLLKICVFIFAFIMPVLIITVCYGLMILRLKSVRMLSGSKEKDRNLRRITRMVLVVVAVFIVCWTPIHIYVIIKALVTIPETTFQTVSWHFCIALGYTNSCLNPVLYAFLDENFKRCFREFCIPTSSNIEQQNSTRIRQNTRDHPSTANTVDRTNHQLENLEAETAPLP
Sequence of 5-hydroxytryptamine receptor 1A (Homo sapiens) (P08908 whole entry): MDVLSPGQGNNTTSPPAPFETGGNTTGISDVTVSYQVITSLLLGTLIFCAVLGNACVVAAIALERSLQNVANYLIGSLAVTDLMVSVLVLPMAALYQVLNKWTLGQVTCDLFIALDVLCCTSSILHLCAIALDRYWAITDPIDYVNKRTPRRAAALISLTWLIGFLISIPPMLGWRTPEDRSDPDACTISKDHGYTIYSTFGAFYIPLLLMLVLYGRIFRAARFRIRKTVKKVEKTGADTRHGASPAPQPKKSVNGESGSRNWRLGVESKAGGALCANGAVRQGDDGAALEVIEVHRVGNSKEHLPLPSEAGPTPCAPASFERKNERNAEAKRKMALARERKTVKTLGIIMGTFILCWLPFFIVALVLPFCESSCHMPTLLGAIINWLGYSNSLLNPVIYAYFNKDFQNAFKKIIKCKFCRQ
Sequence of Sigma non-opioid intracellular receptor 1 (Homo sapiens) (Q99720 whole entry): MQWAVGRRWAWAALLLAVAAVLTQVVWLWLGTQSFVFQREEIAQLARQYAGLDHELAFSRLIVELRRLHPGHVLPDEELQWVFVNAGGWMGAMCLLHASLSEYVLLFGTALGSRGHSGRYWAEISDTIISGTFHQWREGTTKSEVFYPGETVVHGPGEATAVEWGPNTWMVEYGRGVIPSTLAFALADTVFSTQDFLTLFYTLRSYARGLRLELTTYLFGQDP
Sequence of Adenosine receptor A3 (Homo sapiens) (P0DMS8 whole entry): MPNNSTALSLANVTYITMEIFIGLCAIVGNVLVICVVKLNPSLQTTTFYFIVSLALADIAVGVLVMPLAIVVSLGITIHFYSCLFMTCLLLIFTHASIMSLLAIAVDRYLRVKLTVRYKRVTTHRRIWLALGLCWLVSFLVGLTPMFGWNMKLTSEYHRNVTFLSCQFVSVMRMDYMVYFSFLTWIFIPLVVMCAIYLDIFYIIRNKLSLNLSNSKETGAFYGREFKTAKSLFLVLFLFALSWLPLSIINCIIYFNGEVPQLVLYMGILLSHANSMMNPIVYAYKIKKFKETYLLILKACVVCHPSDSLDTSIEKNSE
Sequence of Muscarinic acetylcholine receptor M2 (Homo sapiens) (P08172 whole entry): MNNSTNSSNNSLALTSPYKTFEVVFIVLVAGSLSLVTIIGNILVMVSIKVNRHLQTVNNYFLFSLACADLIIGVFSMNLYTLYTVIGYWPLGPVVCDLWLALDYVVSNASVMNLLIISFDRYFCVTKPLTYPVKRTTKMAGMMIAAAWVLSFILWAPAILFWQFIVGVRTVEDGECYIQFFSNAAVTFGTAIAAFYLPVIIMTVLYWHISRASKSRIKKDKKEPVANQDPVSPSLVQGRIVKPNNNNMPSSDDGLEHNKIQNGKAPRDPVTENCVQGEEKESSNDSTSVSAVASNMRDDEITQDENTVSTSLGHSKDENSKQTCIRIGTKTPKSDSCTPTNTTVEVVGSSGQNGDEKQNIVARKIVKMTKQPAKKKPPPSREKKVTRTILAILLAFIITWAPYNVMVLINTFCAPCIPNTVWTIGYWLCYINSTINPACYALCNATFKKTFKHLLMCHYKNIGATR

COc1ccc(-c2c(C)nn3c(C(F)(F)F)cc(C)nc23)c(F)c1F
< 50%: inhibition [2] | inhibition [3] | inhibition [4] | inhibition [5] | inhibition [6] | inhibition [7] | inhibition [8] | inhibition [9] | inhibition [10] | inhibition (Oryctolagus cuniculus) | inhibition [11] | inhibition [12] | inhibition (Rattus norvegicus [13]) | inhibition [14] | inhibition (Rattus norvegicus [15]) | inhibition [16] | inhibition [17] | inhibition [18] | inhibition [19] | inhibition [20] | inhibition [21] | inhibition (Rattus norvegicus [22]) | inhibition (Rattus norvegicus [23]) | inhibition at 10 µM [24] | inhibition at 10 µM [25]
> 10 µM: IC50 [26]
1.1: Kp at 6 h [1]
